In ChEMBL document CHEMBL2034933, “New quinazolinone-pyrimidine hybrids: synthesis, anti-inflammatory, and ulcerogenicity studies” (Eur J Med Chem, 2012):

Tests used:
Rattus norvegicus [1] = assay: Antiinflammatory activity in albino rat assessed as inhibition of carrageenan-induced paw edema at 100 mg/kg, po administered 1 hr prior to carrageenan-challenge measured after 2 hrs; type: functional
Procedure, shortened: (§1)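 Adult albino rats of both sexes (120–150 g), pre-hydrated with 3 ml water by gavage, five per group. Test agents suspended in distilled water with a few drops of Tween 80, given orally 1 h before sub-plantar injection of 50 µl 1% carrageenan into the right hind paw. Dial-gauge paw thickness taken at 0.5, 1, 2 and 3 h, with the left paw as reference. % inhibition = (Wc−Wt)/Wc × 100 against saline/Tween 80 controls.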

Rattus norvegicus [2] = assay: Antiinflammatory activity in albino rat assessed as inhibition of carrageenan-induced paw edema at 100 mg/kg, po administered 1 hr prior to carrageenan-challenge measured after 3 hrs; type: functional; procedure, shortened: as §1
Rattus norvegicus [3] = assay: Antiinflammatory activity in albino rat assessed as inhibition of carrageenan-induced paw edema at 100 mg/kg, po administered 1 hr prior to carrageenan-challenge measured after 0.5 hrs; type: functional; procedure, shortened: as §1
Rattus norvegicus [4] = assay: Antiinflammatory activity in albino rat assessed as inhibition of carrageenan-induced paw edema at 100 mg/kg, po administered 1 hr prior to carrageenan-challenge measured after 1 hr; type: functional; procedure, shortened: as §1
Rattus norvegicus [5] = assay: Antiinflammatory activity in po dosed albino rat assessed as inhibition of carrageenan-induced paw edema administered 1 hr prior to carrageenan-challenge relative to diclophenac; type: functional
Ovis aries = species on record: Ovis aries; assay: Selectivity ratio of IC50 for ovine COX2 to ovine COX1
Procedure, shortened: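 Ovine COX-1 and COX-2 inhibition measured with a commercial COX inhibitor screening kit following the Gierse et al. method. Selectivity expressed as the ratio IC50(COX-2)/IC50(COX-1).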

Rattus norvegicus [6] = assay: Ulcerogenic activity in fasted albino rat assessed as ulcer index at 100 mg/kg po administered qd for 3 days measured on day 4; type: toxicity, organism-based; set-up: dose 100 mg/kg, route oral; conditions: in vivo, 72 h
Procedure, shortened: (§2)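 Albino rats of both sexes (120–150 g), five per group, fasted 20 h, then dosed orally in 1% Tween (test agents 100 mg/kg, celecoxib and diclofenac sodium 50 mg/kg). Feeding cycle: 2 h fast, 2 h feed, 20 h fast, repeated with doses on days 2 and 3. Ulcers scored 0–4. Ulcer index = %incidence/10 + mean ulcer number + mean severity.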

Rattus norvegicus [7] = assay: Antiinflammatory activity in albino rat assessed as inhibition of carrageenan-induced paw edema at 200 mg/kg, po administered 1 hr prior to carrageenan-challenge measured after 3 hrs; type: functional
Procedure, shortened: (§3)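 Carrageenan rat paw oedema (albino rats of both sexes, 120–150 g), oral dosing in Tween 80 suspension 1 h before 50 µl 1% carrageenan sub-plantar injection. Inhibition read at 3 h over a three-dose series (50, 100, 200 mg/kg for test agents; 20, 50, 100 mg/kg for diclofenac sodium). IC50 given in mg/kg and µmol/kg.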

Rattus norvegicus [8] = assay: Antiinflammatory activity in po dosed albino rat assessed as inhibition of carrageenan-induced paw edema administered 1 hr prior to carrageenan-challenge measured after 3 hrs; type: functional, organism-based; procedure, shortened: as §3
Rattus norvegicus [9] = assay: Antiinflammatory activity in albino rat assessed as inhibition of carrageenan-induced paw edema at 50 mg/kg, po administered 1 hr prior to carrageenan-challenge measured after 3 hrs; type: functional; procedure, shortened: as §1
Rattus norvegicus [10] = assay: Antiinflammatory activity in albino rat assessed as inhibition of carrageenan-induced paw edema at 50 mg/kg, po administered 1 hr prior to carrageenan-challenge measured after 0.5 hrs; type: functional; procedure, shortened: as §1
Rattus norvegicus [11] = assay: Ulcerogenic activity in fasted albino rat assessed as ulcer index at 50 mg/kg po administered qd for 3 days measured on day 4; type: toxicity, organism-based; set-up: dose 50 mg/kg, route oral; conditions: in vivo, 72 h; procedure, shortened: as §2
Rattus norvegicus [12] = assay: Antiinflammatory activity in albino rat assessed as inhibition of carrageenan-induced paw edema at 50 mg/kg, po administered 1 hr prior to carrageenan-challenge measured after 2 hrs; type: functional; procedure, shortened: as §1
Rattus norvegicus [13] = assay: Antiinflammatory activity in albino rat assessed as inhibition of carrageenan-induced paw edema at 20 mg/kg, po administered 1 hr prior to carrageenan-challenge measured after 3 hrs; type: functional; procedure, shortened: as §3
Rattus norvegicus [14] = assay: Antiinflammatory activity in albino rat assessed as inhibition of carrageenan-induced paw edema at 50 mg/kg, po administered 1 hr prior to carrageenan-challenge measured after 1 hr; type: functional; procedure, shortened: as §1

| Structure (SMILES) | inhibition in vivo at 100 mg/kg (Rattus norvegicus [1]) [%] | inhibition in vivo at 100 mg/kg (Rattus norvegicus [2]) [%] | inhibition in vivo at 100 mg/kg (Rattus norvegicus [3]) [%] | inhibition in vivo at 100 mg/kg (Rattus norvegicus [4]) [%] | inhibition (INH) (Rattus norvegicus [5]) [%] | Ratio IC50 (Ovis aries) | UI (Rattus norvegicus [6]) | inhibition in vivo at 200 mg/kg (Rattus norvegicus [7]) [%] | IC50 (Rattus norvegicus [8]) [mg/kg] | inhibition in vivo at 50 mg/kg (Rattus norvegicus [9]) [%] | inhibition in vivo at 50 mg/kg (Rattus norvegicus [10]) [%] | UI (Rattus norvegicus [11]) | inhibition in vivo at 50 mg/kg (Rattus norvegicus [12]) [%] | inhibition in vivo at 20 mg/kg (Rattus norvegicus [13]) [%] | inhibition in vivo at 50 mg/kg (Rattus norvegicus [14]) [%] |
| --- | --- | --- | --- | --- | --- | --- | --- | --- | --- | --- | --- | --- | --- | --- | --- |
| O=C(CSc1nc(-c2ccc(O)cc2)c(C(=O)O)c(=O)[nH]1)Nn1c(COc2ccc(Cl)cc2Cl)nc2ccccc2c1=O | 38.6 | 38.6 | 32.7 | 36.4 |  |  |  |  |  |  |  |  |  |  |  |
| O=C(CSc1nc(-c2ccc(Cl)cc2)c(C(=O)O)c(=O)[nH]1)Nn1c(COc2ccc(Cl)cc2Cl)nc2ccccc2c1=O | 61.4 | 61.4 | 51.9 | 58.2 |  |  |  |  |  |  |  |  |  |  |  |
| N#Cc1c(-c2ccccc2)nc(SCC(=O)Nn2c(COc3ccc(Cl)cc3Cl)nc3ccccc3c2=O)[nH]c1=O | 86 | 86 | 80.8 | 81.8 | >90 | 20.6 | 14.4 | 91.2 | 86.74 | 68.4 |  |  |  |  |  |
| N#Cc1c(Cl)nc(SCC(=O)Nn2c(COc3ccc(Cl)cc3Cl)nc3ccccc3c2=O)nc1-c1ccc(Cl)cc1 | 68.4 | 68.4 | 61.5 | 63.6 |  |  |  |  |  |  |  |  |  |  |  |
| N#Cc1c(Nc2ccccc2)nc(SCC(=O)Nn2c(COc3ccc(Cl)cc3Cl)nc3ccccc3c2=O)nc1-c1ccc(Cl)cc1 | 50.9 | 56.1 | 36.5 | 43.6 |  |  |  |  |  |  |  |  |  |  |  |
| N#Cc1c(Nc2ccccc2)nc(SCC(=O)Nn2c(COc3ccc(Cl)cc3Cl)nc3ccccc3c2=O)nc1-c1ccc(O)cc1 | 91.2 | 91.2 | 90.4 | 90.9 | >90 | 0.44 | 11.38 | 96.5 | 81.31 | 77.2 |  |  |  |  |  |
| N#Cc1c(Cl)nc(SCC(=O)Nn2c(COc3ccc(Cl)cc3Cl)nc3ccccc3c2=O)nc1-c1ccccc1 | 66.7 | 68.4 | 53.9 | 60 |  |  |  |  |  |  |  |  |  |  |  |
| N#Cc1c(Cl)nc(SCC(=O)Nn2c(COc3ccc(Cl)cc3Cl)nc3ccccc3c2=O)nc1-c1ccc(O)cc1 | 73.7 | 73.7 | 67.3 | 72.7 |  |  |  |  |  |  |  |  |  |  |  |
| N#Cc1c(Nc2ccc(Cl)cc2)nc(SCC(=O)Nn2c(COc3ccc(Cl)cc3Cl)nc3ccccc3c2=O)nc1-c1ccc(Cl)cc1 | 61.4 | 64.9 | 46.1 | 54.5 |  |  |  |  |  |  |  |  |  |  |  |
| O=C([O-])Cc1ccccc1Nc1c(Cl)cccc1Cl.[Na+] [DICLOFENAC SODIUM] |  | 91.2 |  |  |  |  |  |  | 45.01 | 87.3 | 76.9 | 17.02 | 87.7 | 42.2 | 83.6 |
| N#Cc1c(-c2ccc(Cl)cc2)nc(SCC(=O)Nn2c(COc3ccc(Cl)cc3Cl)nc3ccccc3c2=O)[nH]c1=O | 64.9 | 64.9 | 61.5 | 63.6 |  |  |  |  |  |  |  |  |  |  |  |
| Cn1c(SCC(=O)Nn2c(COc3ccc(Cl)cc3Cl)nc3ccccc3c2=O)nc(-c2ccc(O)cc2)c(C#N)c1=O | 86 | 86 | 76.9 | 80 | >90 | 0.62 | 11.22 | 97.8 | 82.89 | 70.4 |  |  |  |  |  |
| Cc1ccc(-c2cc(C(F)(F)F)nn2-c2ccc(S(N)(=O)=O)cc2)cc1 [CELECOXIB] |  |  |  |  |  | 0.02 |  |  |  |  |  | 12.51 |  |  |  |
